From ChEMBL document CHEMBL3525972, “Characterization of aldehyde oxidase enzyme activity in cryopreserved human hepatocytes” (Drug Metab Dispos, 2012) come the findings set out here.

Where only a bound is given, the exact number is not on record here.

The target of series [1] is T1, Aldehyde oxidase (Homo sapiens, UniProt Q06278).
T1 sequence (Q06278 whole entry): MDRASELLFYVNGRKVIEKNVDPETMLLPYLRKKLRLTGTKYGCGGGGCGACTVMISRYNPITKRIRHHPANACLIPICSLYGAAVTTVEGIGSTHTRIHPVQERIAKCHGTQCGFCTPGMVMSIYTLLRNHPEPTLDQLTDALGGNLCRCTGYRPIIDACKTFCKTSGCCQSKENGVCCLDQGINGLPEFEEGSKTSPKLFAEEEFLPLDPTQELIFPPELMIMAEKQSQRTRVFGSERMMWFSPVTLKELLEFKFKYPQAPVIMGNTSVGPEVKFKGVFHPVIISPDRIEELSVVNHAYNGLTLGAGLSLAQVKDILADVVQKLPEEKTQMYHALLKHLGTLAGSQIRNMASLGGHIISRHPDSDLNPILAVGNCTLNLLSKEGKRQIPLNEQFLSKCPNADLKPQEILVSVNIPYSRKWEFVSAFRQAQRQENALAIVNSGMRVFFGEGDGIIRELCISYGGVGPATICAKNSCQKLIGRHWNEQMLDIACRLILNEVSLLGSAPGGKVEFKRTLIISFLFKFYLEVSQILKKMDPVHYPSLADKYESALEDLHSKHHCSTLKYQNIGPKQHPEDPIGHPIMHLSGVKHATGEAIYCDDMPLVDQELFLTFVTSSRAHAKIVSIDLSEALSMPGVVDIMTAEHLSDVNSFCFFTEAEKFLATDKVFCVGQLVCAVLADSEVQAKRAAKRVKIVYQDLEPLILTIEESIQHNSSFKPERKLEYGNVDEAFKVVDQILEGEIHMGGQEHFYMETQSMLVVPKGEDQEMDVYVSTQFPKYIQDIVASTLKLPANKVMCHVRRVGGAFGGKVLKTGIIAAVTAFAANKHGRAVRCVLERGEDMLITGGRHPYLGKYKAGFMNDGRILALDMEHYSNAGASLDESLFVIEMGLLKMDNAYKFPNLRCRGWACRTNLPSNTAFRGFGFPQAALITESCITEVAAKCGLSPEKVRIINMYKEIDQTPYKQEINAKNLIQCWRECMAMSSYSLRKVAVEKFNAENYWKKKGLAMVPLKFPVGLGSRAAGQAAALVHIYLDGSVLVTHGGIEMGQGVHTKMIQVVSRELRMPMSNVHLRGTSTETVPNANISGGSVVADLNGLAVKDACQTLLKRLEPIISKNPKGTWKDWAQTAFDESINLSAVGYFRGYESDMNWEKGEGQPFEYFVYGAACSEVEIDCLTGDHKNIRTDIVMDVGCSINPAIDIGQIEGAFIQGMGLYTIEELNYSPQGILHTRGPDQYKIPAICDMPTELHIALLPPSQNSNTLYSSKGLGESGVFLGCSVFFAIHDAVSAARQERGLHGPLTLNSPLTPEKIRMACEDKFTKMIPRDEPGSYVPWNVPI
Description: Drug level in cryopreserved human hepatocytes assessed as aldehyde oxidase-mediated metabolite formation treated with 10 uM of BIBU1476 by LC-MS extracted ion chromatogram analysis. It is filed as ADME, cell-based, Hepatocyte.

Series [2] addresses T1, Aldehyde oxidase. Description: Retention time in cryopreserved human hepatocytes assessed as aldehyde oxidase-mediated metabolite formation treated with 10 uM of carbazeran by LC-MS extracted ion chromatogram analysis. It is filed as ADME, cell-based, Hepatocyte. A digest of the protocol:
(§1)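 Cryopreserved human hepatocytes (lot OOO) were thawed for ~2 min at 37°C, diluted 1/50 in warm recovery medium or WME, spun at 100 x g for 6 min, and resuspended in WME at a final 2.0 x 10^6 cells/mL. They were incubated with 10 µM substrate for 120 min at 37°C. Reactions were stopped with two volumes of cold acetonitrile, then spun, dried under N2 and reconstituted. Read-out was positive-ESI Orbitrap LC-MS extracted ion chromatograms.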

For series [3], the target named is T1, Aldehyde oxidase. Description: Retention time in cryopreserved human hepatocytes assessed as aldehyde oxidase-mediated metabolite formation treated with 10 uM of O6-benzylguanine by LC-MS extracted ion chromatogram analysis. It is filed as ADME, cell-based, Hepatocyte. The procedure, abridged: as §1
Series [4] in a line: Oral bioavailability in human. The class given is ADME, organism-based. The conditions noted are these: in vivo.
Series [5] addresses T1, Aldehyde oxidase. Description: Drug metabolism in cryopreserved human hepatocytes assessed as aldehyde oxidase-mediated N-(but-1-en-2-yl)-8-(3-chloro-4-fluorophenylamino)pyrimido[5,4-d]pyrimidin-2-aminium formation at 10 uM by LC-MS extracted ion chromatogram analysis. It is filed as ADME, cell-based, Hepatocyte. The procedure, abridged: as §1
Series [6] deals with T1, Aldehyde oxidase. Description: Drug metabolism in cryopreserved human hepatocytes assessed as aldehyde oxidase-mediated 8-(3-chloro-4-fluorophenylamino)-2-imino-2,3-dihydropyrimido[5,4-d]pyrimidin-3-ium formation at 10 uM by LC-MS extracted ion chromatogram analysis. The class given is ADME, cell-based, Hepatocyte. A digest of the protocol: as §1
The nature of series [7]: clinical. The conditions noted are these: human, in vivo.
For series [8], the target named is T1, Aldehyde oxidase. Description: Drug metabolism in cryopreserved human hepatocytes assessed as aldehyde oxidase-mediated metabolite formation at 10 uM by LC-MS extracted ion chromatogram analysis in presence of hydralazine.
The target in series [9] is T1, Aldehyde oxidase. Description: Drug metabolism in cryopreserved human hepatocytes assessed as aldehyde oxidase-mediated 3-(8-(3-chloro-4-fluorophenylamino)pyrimido[5,4-d]pyrimidin-2-ylamino)pent-4-en-1-ylium formation at 10 uM by LC-MS extracted ion chromatogram analysis. It is filed as ADME, cell-based, Hepatocyte. The procedure, abridged: as §1
Series [10] deals with T1, Aldehyde oxidase. Description: Drug metabolism in cryopreserved human hepatocytes assessed as aldehyde oxidase-mediated parent compound retention time at 10 uM by LC-MS extracted ion chromatogram analysis. The class given is ADME, cell-based, Hepatocyte. A digest of the protocol: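 Cryopreserved human hepatocytes (lot OOO) were thawed for ~2 min at 37°C, diluted 1/50 in warm recovery medium or WME, spun at 100 x g for 6 min, and resuspended in WME at a final 2.0 x 10^6 cells/mL. Reactions were stopped with two volumes of cold acetonitrile, then spun, dried under N2 and reconstituted. Read-out was positive-ESI Orbitrap LC-MS extracted ion chromatograms.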

For series [11], the target named is T1, Aldehyde oxidase. Description: Drug level in cryopreserved human hepatocytes assessed as aldehyde oxidase-mediated metabolite formation treated with 10 uM of BIBX1382 by LC-MS extracted ion chromatogram analysis. It is filed as ADME, cell-based, Hepatocyte. A digest of the protocol:
as §1

The target of series [12] is T1, Aldehyde oxidase. Description: Drug metabolism in cryopreserved human hepatocytes assessed as aldehyde oxidase-mediated 8-(3-chloro-4-fluorophenylamino)-2-imino-6-oxo-2,3,5,6-tetrahydropyrimido[5,4-d]pyrimidin-3-ium formation at 10 uM by LC-MS extracted ion chromatogram analysis. The class given is ADME, cell-based, Hepatocyte. The procedure, abridged: as §1
The target of series [13] is T1, Aldehyde oxidase. Description: Drug metabolism in cryopreserved human hepatocytes assessed as aldehyde oxidase-mediated N-(but-1-en-2-yl)-8-(3-chloro-4-fluorophenylamino)-6-oxo-6,7-dihydropyrimido[5,4-d]pyrimidin-2-aminium formation at 10 uM by LC-MS extracted ion chromatogram analysis. It is filed as ADME, cell-based, Hepatocyte. The procedure, abridged:
as §1

Series [14] addresses T1, Aldehyde oxidase. Description: Drug metabolism in cryopreserved human hepatocytes assessed as aldehyde oxidase-mediated 3-(8-(3-chloro-4-fluorophenylamino)-6-oxo-6,7-dihydropyrimido[5,4-d]pyrimidin-2-ylamino)pent-4-en-1-ylium formation at 10 uM by LC-MS extracted ion chromatogram analysis. The class given is ADME, cell-based, Hepatocyte. The procedure, abridged: as §1

In series [15] the target is T1, Aldehyde oxidase. Description: Retention time in cryopreserved human hepatocytes assessed as aldehyde oxidase-mediated metabolite formation treated with 10 uM of XK-469 by LC-MS extracted ion chromatogram analysis. The class given is ADME, cell-based, Hepatocyte. The procedure, abridged: as §1
Series [16] deals with T1, Aldehyde oxidase. Description: Retention time in cryopreserved human hepatocytes assessed as aldehyde oxidase-mediated metabolite formation treated with 10 uM of zaleplon by LC-MS extracted ion chromatogram analysis. The class given is ADME, cell-based, Hepatocyte. A digest of the protocol: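 Cryopreserved human hepatocytes (Lot OOO), thawed at 37°C, spun at 100 x g, resuspended in Williams' Medium E, then incubated at 2.0 x 10^6 cells/mL with 10 µM substrate for 120 min at 37°C. Quenched with two volumes of cold acetonitrile, centrifuged, supernatant dried under N2 and reconstituted in 85:15 water/acetonitrile (0.1% formic acid). Analysed by high-resolution ESI-positive Orbitrap LC-MS using extracted ion chromatograms.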

For the compound `N=c1nc2c(Nc3ccc(F)c(Cl)c3)nc(=O)[nH]c2c[nH]1`, the Drug metabolism result in series [1] is on record as “metabolite_detected”.
The same measure, in the same setting: in the case of `C=CC(CC)Nc1ncc2nc(=O)[nH]c(Nc3ccc(F)c(Cl)c3)c2n1` (centres undefined) it was “metabolite_detected”.
As for `CCNC(=O)OC1CCN(c2n[nH]c(=O)c3cc(OC)c(OC)cc23)CC1`, the Retention_time in [2] was 13.9 min.
As to `Nc1nc(OCc2ccccc2)c2[nH]c(O)nc2n1`, in series [3], the Retention_time is given as 12.5 min.
What is called bioavailability is the share of a dose that reaches the circulation, judged against a reference dose that is usually intravenous. Low values mean little systemic uptake, high ones much systemic uptake. On to `CCNC(=O)OC1CCN(c2nncc3cc(OC)c(OC)cc23)CC1` [CARBAZERAN], for which, in series [4], the bioavailability was under 5%.
What is called clearance is the volume of plasma or blood freed of the substance per unit of time. A low value points to a low capacity for elimination. On to `CN1CCC(Nc2ncc3ncnc(Nc4ccc(F)c(Cl)c4)c3n2)CC1` [FALNIDAMOL], for which the Drug metabolism result in series [5] was “metabolite_detected”; in series [6], “metabolite_detected”; in series [8], “metabolite_not_detected”; in [9], “metabolite_detected”. In [7], the clearance came out at 25 mL/min/kg. In series [4], this compound gave a bioavailability of 2%. Besides, in series [10], the Retention time was found to be 12.5 min.
As to `C=C(CC)Nc1ncc2nc(=O)[nH]c(Nc3ccc(F)c(Cl)c3)c2n1`, the Drug metabolism entry in [1] is reported as “metabolite_detected”.
`C[C@@H](Oc1ccc(Oc2cnc3ccc(Cl)cc3n2)cc1)C(=O)O` [R(+)XK469] gave a clearance in [7] of under 1 mL/min/kg. For the same compound, the Retention_time in [10] came out at 17.4 min.
`Nc1ncc2ncnc(Nc3ccc(F)c(Cl)c3)c2n1`: in [11], the Drug metabolism result is “metabolite_detected”.
Same read-out and setting: the value for `C=CC(CC)Nc1ncc2ncnc(Nc3ccc(F)c(Cl)c3)c2n1` (centres undefined) was “metabolite_detected”.
In turn, `Nc1nc(OCc2ccccc2)c2[nH]cnc2n1` [6-O-BENZYLGUANINE] gave a clearance in series [7] of 15.6 mL/min/kg. Moreover, the Drug metabolism result in series [8] is recorded as “metabolite_not_detected”. The Retention_time in [10] is reported as 10.5 min.
With `CN1CCC(Nc2ncc3nc(=O)[nH]c(Nc4ccc(F)c(Cl)c4)c3n2)CC1`, the Drug metabolism entry in [12], in series [13] and in series [14] was “metabolite_detected” throughout. For the same compound, in series [10], the Retention time stood at 10.7 min.
Turning to `C[C@@H](Oc1ccc(OC2N=c3cc(Cl)ccc3=NC2=O)cc1)C(=O)O` (some centres undefined), the Retention_time in [15] amounted to 15.7 min.
On to `CCN(C(C)=O)c1cccc(-c2cc(=O)[nH]c3c(C#N)cnn23)c1`, for which the Retention_time in [16] is 12.7 min.
Turning to `CCN(C(C)=O)c1cccc(-c2ccnc3c(C#N)cnn23)c1` [ZALEPLON], the clearance in series [7] was 15.7 mL/min/kg. Also, the Retention_time in series [10] is on record as 14.5 min.
As to `C=C(CC)Nc1ncc2ncnc(Nc3ccc(F)c(Cl)c3)c2n1`, the Drug metabolism result in [11] is listed as “metabolite_detected”.
